Laboratory results from ChEMBL document CHEMBL1153775, “Synthesis, structure elucidation and antitumour activity of N-substituted amides of 3-(3-ethylthio-1,2,4-triazol-5-yl)propenoic acid” (Eur J Med Chem, 2009).

Assays:
T47D [1] = assay: Cytotoxicity against human T47D cells assessed as growth inhibition at 0.17 mM after 24 hrs by spectrophotometer using BrdU labeling; type: functional; settings: read-out: GI
Method in brief: (§1)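 Human breast carcinoma T47D cells were plated at 10⁴ cells per mL on microtiter plates. Each compound was added at three doses, given as mM equivalents of three mass concentrations. Plates were incubated for 24, 48 or 72 h. The read-out was percent growth inhibition (GI).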

[2] = Cytotoxicity against human HSF cells assessed as growth inhibition at 0.17 mM after 24 hrs by spectrophotometer using BrdU labeling; type: cell-based; settings: read-out: GI
T47D [3] = assay: Cytotoxicity against human T47D cells assessed as growth inhibition at 0.03 mM after 24 hrs by spectrophotometer using BrdU labeling; type: functional; settings: read-out: GI
T47D [4] = assay: Cytotoxicity against human T47D cells assessed as growth inhibition at 0.35 mM after 48 hrs by spectrophotometer using BrdU labeling; type: functional; settings: read-out: GI; method in brief: as §1
A549 [5] = assay: Cytotoxicity against human A549 cells assessed as growth inhibition at 0.03 mM after 72 hrs by spectrophotometer using BrdU labeling; type: functional; settings: A549, 72 h, read-out: GI
A549 [6] = assay: Cytotoxicity against human A549 cells assessed as growth inhibition at 0.03 mM after 24 hrs by spectrophotometer using BrdU labeling; type: functional; settings: A549, 24 h, read-out: GI
A549 [7] = assay: Cytotoxicity against human A549 cells assessed as growth inhibition at 0.17 mM after 48 hrs by spectrophotometer using BrdU labeling; type: functional; settings: A549, 48 h, read-out: GI
T47D [8] = assay: Cytotoxicity against human T47D cells assessed as growth inhibition at 0.35 mM after 72 hrs by spectrophotometer using BrdU labeling; type: functional; settings: read-out: GI; method in brief: as §1
[9] = Cytotoxicity against human HSF cells assessed as growth inhibition at 0.03 mM after 48 hrs by spectrophotometer using BrdU labeling; type: cell-based; settings: read-out: GI
A549 [10] = assay: Cytotoxicity against human A549 cells assessed as growth inhibition at 0.03 mM after 48 hrs by spectrophotometer using BrdU labeling; type: functional; settings: A549, 48 h, read-out: GI
T47D [11] = assay: Cytotoxicity against human T47D cells assessed as growth inhibition at 0.03 mM after 72 hrs by spectrophotometer using BrdU labeling; type: functional; settings: read-out: GI
[12] = Cytotoxicity against human HSF cells assessed as growth inhibition at 0.35 mM after 48 hrs by spectrophotometer using BrdU labeling; type: cell-based; settings: read-out: GI
[13] = Cytotoxicity against human HSF cells assessed as growth inhibition at 0.17 mM after 48 hrs by spectrophotometer using BrdU labeling; type: cell-based; settings: read-out: GI
[14] = Cytotoxicity against human HSF cells assessed as growth inhibition at 0.03 mM after 24 hrs by spectrophotometer using BrdU labeling; type: cell-based; settings: read-out: GI
[15] = Cytotoxicity against human HSF cells assessed as growth inhibition at 0.35 mM after 72 hrs by spectrophotometer using BrdU labeling; type: cell-based; settings: read-out: GI
A549 [16] = assay: Cytotoxicity against human A549 cells assessed as growth inhibition at 0.35 mM after 72 hrs by spectrophotometer using BrdU labeling; type: functional; settings: A549, 72 h, read-out: GI
[17] = Cytotoxicity against human HSF cells assessed as growth inhibition at 0.35 mM after 24 hrs by spectrophotometer using BrdU labeling; type: cell-based; settings: read-out: GI
A549 [18] = assay: Cytotoxicity against human A549 cells assessed as growth inhibition at 0.35 mM after 24 hrs by spectrophotometer using BrdU labeling; type: functional; settings: A549, 24 h, read-out: GI
A549 [19] = assay: Cytotoxicity against human A549 cells assessed as growth inhibition at 0.17 mM after 24 hrs by spectrophotometer using BrdU labeling; type: functional; settings: A549, 24 h, read-out: GI
T47D [20] = assay: Cytotoxicity against human T47D cells assessed as growth inhibition at 0.35 mM after 24 hrs by spectrophotometer using BrdU labeling; type: functional; settings: read-out: GI; method in brief: as §1
T47D [21] = assay: Cytotoxicity against human T47D cells assessed as growth inhibition at 0.17 mM after 48 hrs by spectrophotometer using BrdU labeling; type: functional; settings: read-out: GI; method in brief: as §1
T47D [22] = assay: Cytotoxicity against human T47D cells assessed as growth inhibition at 0.17 mM after 72 hrs by spectrophotometer using BrdU labeling; type: functional; settings: read-out: GI; method in brief: as §1
[23] = Cytotoxicity against human HSF cells assessed as growth inhibition at 0.17 mM after 72 hrs by spectrophotometer using BrdU labeling; type: cell-based; settings: read-out: GI
A549 [24] = assay: Cytotoxicity against human A549 cells assessed as growth inhibition at 0.17 mM after 72 hrs by spectrophotometer using BrdU labeling; type: functional; settings: A549, 72 h, read-out: GI
[25] = Cytotoxicity against human HSF cells assessed as growth inhibition at 0.03 mM after 72 hrs by spectrophotometer using BrdU labeling; type: cell-based; settings: read-out: GI
T47D [26] = assay: Cytotoxicity against human T47D cells assessed as growth inhibition at 0.03 mM after 48 hrs by spectrophotometer using BrdU labeling; type: functional; settings: read-out: GI
A549 [27] = assay: Cytotoxicity against human A549 cells assessed as growth inhibition at 0.35 mM after 48 hrs by spectrophotometer using BrdU labeling; type: functional; settings: A549, 48 h, read-out: GI
[28] = Cytotoxicity against human HSF cells assessed as growth inhibition at 0.14 mM after 24 hrs by spectrophotometer using BrdU labeling; type: cell-based; settings: read-out: GI
T47D [29] = assay: Cytotoxicity against human T47D cells assessed as growth inhibition at 0.28 mM after 24 hrs by spectrophotometer using BrdU labeling; type: functional; settings: read-out: GI; method in brief: as §1
A549 [30] = assay: Cytotoxicity against human A549 cells assessed as growth inhibition at 0.28 mM after 24 hrs by spectrophotometer using BrdU labeling; type: functional; settings: A549, 24 h, read-out: GI
T47D [31] = assay: Cytotoxicity against human T47D cells assessed as growth inhibition at 0.28 mM after 72 hrs by spectrophotometer using BrdU labeling; type: functional; settings: read-out: GI; method in brief: as §1
T47D [32] = assay: Cytotoxicity against human T47D cells assessed as growth inhibition at 0.14 mM after 72 hrs by spectrophotometer using BrdU labeling; type: functional; settings: read-out: GI
[33] = Cytotoxicity against human HSF cells assessed as growth inhibition at 0.28 mM after 24 hrs by spectrophotometer using BrdU labeling; type: cell-based; settings: read-out: GI
[34] = Cytotoxicity against human HSF cells assessed as growth inhibition at 0.28 mM after 72 hrs by spectrophotometer using BrdU labeling; type: cell-based; settings: read-out: GI
[35] = Cytotoxicity against human HSF cells assessed as growth inhibition at 0.14 mM after 72 hrs by spectrophotometer using BrdU labeling; type: cell-based; settings: read-out: GI
[36] = Cytotoxicity against human HSF cells assessed as growth inhibition at 0.28 mM after 48 hrs by spectrophotometer using BrdU labeling; type: cell-based; settings: read-out: GI
T47D [37] = assay: Cytotoxicity against human T47D cells assessed as growth inhibition at 0.28 mM after 48 hrs by spectrophotometer using BrdU labeling; type: functional; settings: read-out: GI; method in brief: as §1
T47D [38] = assay: Cytotoxicity against human T47D cells assessed as growth inhibition at 0.14 mM after 24 hrs by spectrophotometer using BrdU labeling; type: functional; settings: read-out: GI
T47D [39] = assay: Cytotoxicity against human T47D cells assessed as growth inhibition at 0.14 mM after 48 hrs by spectrophotometer using BrdU labeling; type: functional; settings: read-out: GI
A549 [40] = assay: Cytotoxicity against human A549 cells assessed as growth inhibition at 0.14 mM after 48 hrs by spectrophotometer using BrdU labeling; type: functional; settings: A549, 48 h, read-out: GI
A549 [41] = assay: Cytotoxicity against human A549 cells assessed as growth inhibition at 0.14 mM after 24 hrs by spectrophotometer using BrdU labeling; type: functional; settings: A549, 24 h, read-out: GI
A549 [42] = assay: Cytotoxicity against human A549 cells assessed as growth inhibition at 0.28 mM after 72 hrs by spectrophotometer using BrdU labeling; type: functional; settings: A549, 72 h, read-out: GI
A549 [43] = assay: Cytotoxicity against human A549 cells assessed as growth inhibition at 0.28 mM after 48 hrs by spectrophotometer using BrdU labeling; type: functional; settings: A549, 48 h, read-out: GI
[44] = Cytotoxicity against human HSF cells assessed as growth inhibition at 0.14 mM after 48 hrs by spectrophotometer using BrdU labeling; type: cell-based; settings: read-out: GI
A549 [45] = assay: Cytotoxicity against human A549 cells assessed as growth inhibition at 0.14 mM after 72 hrs by spectrophotometer using BrdU labeling; type: functional; settings: A549, 72 h, read-out: GI

## CCSc1n[nH]c(/C=C\C(=O)Nc2cccc(C)c2)n1
T47D [1]
  inhibition of growth at 170 µM: 5%
[2]
  inhibition at 24 h, 170 µM: 50%
T47D [3]
  inhibition of growth at 30 µM: 0%
T47D [4]
  inhibition of growth at 350 µM: 0%
A549 [5]
  inhibition of growth at 30 µM: 0%
A549 [6]
  inhibition of growth at 30 µM: 20%
A549 [7]
  inhibition of growth at 170 µM: 50%
T47D [8]
  inhibition of growth at 350 µM: 25%
[9]
  inhibition at 48 h, 30 µM: 0%
A549 [10]
  inhibition of growth at 30 µM: 5%
T47D [11]
  inhibition of growth at 30 µM: 5%
[12]
  inhibition at 48 h, 350 µM: 50%
[13]
  inhibition at 48 h, 170 µM: 50%
[14]
  inhibition at 24 h, 30 µM: 0%
[15]
  inhibition at 72 h, 350 µM: 50%
A549 [16]
  inhibition of growth at 350 µM: 50%
[17]
  inhibition at 24 h, 350 µM: 5%
A549 [18]
  inhibition of growth at 350 µM: 50%
A549 [19]
  inhibition of growth at 170 µM: 50%
T47D [20]
  inhibition of growth at 350 µM: 0%
T47D [21]
  inhibition of growth at 170 µM: 5%
T47D [22]
  inhibition of growth at 170 µM: 25%
[23]
  inhibition at 72 h, 170 µM: 50%
A549 [24]
  inhibition of growth at 170 µM: 25%
[25]
  inhibition at 72 h, 30 µM: 0%
T47D [26]
  inhibition of growth at 30 µM: 5%
A549 [27]
  inhibition of growth at 350 µM: 50%

## CCSc1n[nH]c(/C=C\C(=O)Nc2ccc(Br)cc2)n1
[28]
  inhibition at 24 h, 140 µM: 75%
T47D [3]
  inhibition of growth at 30 µM: 0%
T47D [29]
  inhibition of growth at 280 µM: 5%
A549 [30]
  inhibition of growth at 280 µM: 50%
A549 [5]
  inhibition of growth at 30 µM: 0%
T47D [31]
  inhibition of growth at 280 µM: 25%
T47D [32]
  inhibition of growth at 140 µM: 25%
[33]
  inhibition at 24 h, 280 µM: 75%
[34]
  inhibition at 72 h, 280 µM: 50%
A549 [6]
  inhibition of growth at 30 µM: 25%
[9]
  inhibition at 48 h, 30 µM: 0%
A549 [10]
  inhibition of growth at 30 µM: 25%
T47D [11]
  inhibition of growth at 30 µM: 0%
[35]
  inhibition at 72 h, 140 µM: 75%
[36]
  inhibition at 48 h, 280 µM: 75%
T47D [37]
  inhibition of growth at 280 µM: 20%
[14]
  inhibition at 24 h, 30 µM: 0%
T47D [38]
  inhibition of growth at 140 µM: 5%
T47D [39]
  inhibition of growth at 140 µM: 10%
A549 [40]
  inhibition of growth at 140 µM: 50%
A549 [41]
  inhibition of growth at 140 µM: 50%
A549 [42]
  inhibition of growth at 280 µM: 75%
A549 [43]
  inhibition of growth at 280 µM: 50%
[25]
  inhibition at 72 h, 30 µM: 0%
[44]
  inhibition at 48 h, 140 µM: 75%
T47D [26]
  inhibition of growth at 30 µM: 0%
A549 [45]
  inhibition of growth at 140 µM: 50%
